Measurements pooled from the literature.
Each line is one published result; the experiments were not run side by side.

| Structure (SMILES) | system | conditions | quantity | result |
| --- | --- | --- | --- | --- |
| CN1CC[C@@H](c2c(O)cc(O)c3c(=O)cc(-c4ccc(C(F)(F)F)cc4Cl)oc23)[C@@H]1CO | human, plasma | oral, 100 mg, patients | Tmax | 3.9 h |
| COc1ccc([C@@H](O)c2cc(-c3ncnc4cc(N5CCOCC5)ccc34)c(F)cc2Cl)nn1 | human, plasma | oral, 200 mg, single dose, patients | Tmax | 2.02 h |
| COc1ccc([C@@H]2Sc3ccccc3N(CCN(C)C)C(=O)[C@@H]2OC(C)=O)cc1 | Sprague-Dawley rat, hepatocytes | 2 µM, 4 h, pH 7.4 | fraction unbound | 0.89 |
| N#C[C@@]12C[C@@H]1[C@@H](n1cnc3c(N[C@@H](C4CCC4)C4CC4)nc(I)nc31)[C@H](O)[C@@H]2O | male Wistar rat, plasma | oral, 1 mg/kg | MRT(0-t) | 1.59 h |
| O=C1c2ccncc2C(=O)c2c1[nH]c1ccccc21 | rat, plasma | intravenous, 1 mg/kg, single dose | MRT | 2.4 h |
| NS(=O)(=O)OC[C@@H]1C[C@@H](n2ccc3c(N[C@H]4CCc5ccccc54)ncnc32)C[C@@H]1O | human, plasma | intravenous, 25 mg/m², patients | Tmax | 1.04 h |
| CC(C)NCC(O)COc1cccc2ccccc12 (stereo not shown) | Sprague-Dawley rat, hepatocytes | 2 µM, 4 h, pH 7.4 | fraction unbound | 0.88 |
| O=C1CC[C@H](N2Cc3cc(N4CCN(CC5CCN(c6ccc([C@@H]7c8ccc(O)cc8CC[C@@H]7c7ccccc7)cc6)CC5)CC4)ccc3C2=O)C(=O)N1 | female Sprague-Dawley rat, plasma | oral, 20 mg/kg, fed | MRT(0-inf) | 12 h |
| C[C@H]1[C@@H](O)O[C@@H]2O[C@@]3(C)CC[C@H]4[C@H](C)CC[C@@H]1[C@@]24OO3 | Sprague-Dawley rat, plasma | oral, 10 mg/kg | MRT(0-t) | 2.93 h |
| Cn1cc(Nc2nc(N)nc(-c3cccc(-n4ccc5cc(C6CC6)cc(F)c5c4=O)c3CO)n2)cn1 | human, plasma | oral, 300 mg, single dose, fasted, suspension | Tmax | 2.52 h |
